The test system of assay [1] is Plasmodium falciparum. As to the kind of experiment: Antimalarial activity against multidrug-resistant Plasmodium falciparum K1 by microculture radioisotope technique. It counts as functional, organism-based.
Assay [2] concerns Mycobacterium tuberculosis. As to the kind of experiment: Antimycobacterial activity against Mycobacterium tuberculosis H37Ra by green fluorescent protein-based fluorescent assay. It counts as functional.
For assay [3], the system named is KB. As to the kind of experiment: Cytotoxicity against human KB cells. It counts as functional, cell-based. In short, it runs like this: (§1)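 KB (oral human carcinoma) and MCF-7 (human breast cancer) cells; resazurin microplate assay.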
For assay [4], the system named is MCF7. As to the kind of experiment: Cytotoxicity against human MCF7 cells. Type of assay: functional, cell-based. In short, it runs like this:
as §1

The subject of assay [5] is Vero. As to the kind of experiment: Cytotoxicity against african green monkey Vero cells. Type of assay: cell-based, Chlorocebus sabaeus. In short, it runs like this:
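Vero cells (African green monkey kidney fibroblasts), noncancerous; run in triplicate by the method of Hunt and co-workers.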

The subject of assay [6] is Cryptococcus neoformans. As to the kind of experiment: Antimicrobial activity against Cryptococcus neoformans by colorimetric broth microdilution test. It counts as functional. In short, it runs like this:
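Colorimetric broth microdilution run to CLSI M27-A2 (reference broth dilution method for yeasts) and Drummond and Waigh.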
Background: In broth dilution the organism is exposed to a series of concentrations in liquid medium.

The subject of assay [7] is Nannizzia gypsea. The experiment in a line: Antimicrobial activity against Microsporum gypseum by colorimetric broth microdilution test. Type of assay: functional. In short, it runs like this: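 Colorimetric broth microdilution run to CLSI M38-A (broth dilution method for filamentous fungi) and Drummond and Waigh.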
The mark [8] stands for this setting: Plasmodium falciparum, K1, read-out: IC50.
The mark [9] stands for this setting: Homo sapiens, KB, read-out: IC50.
Setting [10] is: Chlorocebus sabaeus, Vero, read-out: IC50.

Structures are written as SMILES. Values after ≈ are worked out from the molar mass of the structure shown. Active and inactive are the calls of the source. Bounds are passed on as bounds.

As to `COC1=CC(=O)c2c(cc3c(c2O)C[C@@H](O)[C@@](C)(O)C3)C1=O` [NIGROSPORIN B], the half-maximal inhibitory concentration (IC50) in assay [1] (setting [8]) was 13 µM; in assay [3] (setting [9]), 88 µM; in assay [4] it was 5.4 µM; in assay [5] (setting [10]) it was 29 µM. Besides, in assay [2], the minimal inhibitory concentration (MIC) was found to be 41 µM (≈ 12.5 µg/mL).
For the compound `C[C@H]1[C@@H](O)O[C@@H]2O[C@@]3(C)CC[C@H]4[C@H](C)CC[C@@H]1[C@@]24OO3` [ARTENIMOL], the IC50 in assay [1] (setting [8]) came to 0.004 µM.
Consider `COc1cc(O)c2c(c1O)[C@H](O)[C@H]1C[C@](C)(O)[C@H](O)[C@@H](O)[C@@H]1C2=O` [9ALPHA-HYDROXYHALOROSELLINIA A], for which the IC50 in assay [1] (setting [8]) amounted to 25 µM; in assay [3] (setting [9]), 49 µM; in assay [4], 6.2 µM; in assay [5] (setting [10]) it was 54 µM. The same compound came in with an MIC in assay [2] of 39 µM (≈ 13.3 µg/mL).
On to `COC1=CC(=O)c2c(O)c3c(c(O)c2C1=O)CC(C)(O)OC3` (stereo not given) [FUSARUBIN], for which the MIC in assay [6] and in assay [7] was greater than 200 µM each time. Also, the IC50 entry in assay [1] was “Not Active”; in assay [3] (setting [9]), 14 µM; in assay [4] it was 9.8 µM; in assay [5] (setting [10]), 79 µM. The MIC entry in assay [2] is “inactive”.
As to `COC1=CC(=O)c2c(O)c3c(c(O)c2C1=O)C=C(C)OC3` [ANHYDROFUSARUBIN], the IC50 in assay [1] (setting [8]) stood at 14 µM; in assay [3] (setting [9]), 2 µM; in assay [4], 0.9 µM; in assay [5] (setting [10]), 58 µM. Besides, the MIC in assay [2] was found to be 87 µM (≈ 25.1 µg/mL).
In assay [2], `NNC(=O)c1ccncc1` [ISONIAZID] gave an MIC of 0.17 µM (≈ 0.0233 µg/mL).
Turning to `COc1cccc2c1C(=O)c1c(O)c3c(c(O)c1C2=O)C[C@@](O)(C(=O)CO)C[C@@H]3O[C@H]1C[C@H](N)[C@H](O)[C@H](C)O1` [DOXORUBICIN], the IC50 in assay [3] (setting [9]) stood at 0.33 µM; in assay [4], 2.18 µM.
`COc1cc(O)c2c(c1O)[C@H](O)[C@H]1C[C@](C)(O)[C@H](O)C[C@@H]1C2=O`: the IC50 entry in assay [1] is “Not Active”; in assay [3] (setting [9]) it was 19 µM; in assay [4], 15 µM; in assay [5] (setting [10]) it was 57 µM. Moreover, in assay [2], the MIC result is “inactive”.
Regarding `CO[C@@H]1CC(=O)c2c(O)c(C)c3cc(C)oc3c2[C@@H]1O` [FUSARNAPHTHOQUINONE B], the MIC in assay [6] and in assay [7] was greater than 200 µM in each case.
Turning to `COC1=CC(=O)c2c(O)c(C)c(CC(C)=O)c(O)c2C1=O` [JAVANICIN], the IC50 worked out at 12 µM in assay [1] (setting [8]), 5.7 µM in assay [3] (setting [9]), 13 µM in assay [4] and 170 µM in assay [5] (setting [10]). Besides, in assay [2], the MIC entry is “inactive”.
As to `COc1cc(O)c2c(c1O)C(=O)c1cc(C)ccc1C2=O` [AUSTROCORTIRUBIN], the IC50 result in assay [1] was “Not Active”; in assay [3] (kb), “Not Active”; in assay [4], 6.3 µM; in assay [5] (vero) it was “Not Active”. In addition, the MIC entry in assay [2] was “inactive”.
For `Cc1c2ccncc2c(C)c2c1[nH]c1ccccc12` [ELLIPTECINE], the half-maximal inhibitory concentration (IC50) came out at 1.1 µM in assay [3] (setting [9]) and 4.47 µM in assay [5] (setting [10]).
As to `COc1cc(O)c2c(c1O)[C@@H](O)[C@@H](CC(C)=O)[C@@H](CO)C2=O` [FUSARNAPHTHOQUINONE A], the IC50 result in assay [1] was “Not Active”; in assay [3] (setting [9]) it was 130 µM; in assay [4] it was 22 µM; in assay [5] (vero), “Not Active”. In addition, the MIC result in assay [2] was “inactive”.
For the compound `COC1=CC(=O)c2c(O)c3c(c(O)c2C1=O)C[C@](C)(O)[C@H](O)[C@H]3O` [BOSTRYCIN], the IC50 in assay [1] (setting [8]) turned out to be 9.8 µM; in assay [3] (setting [9]) it was 0.9 µM; in assay [4], 2.7 µM; in assay [5] (setting [10]), 4.2 µM. The MIC result in assay [2] was “inactive”.

By IC50 is commonly meant the midpoint of a concentration-inhibition curve. A word on the MIC: it is the smallest concentration in the dilution series that meets the test's criterion for growth inhibition.
